Data as given in ChEMBL document CHEMBL1141363, “Synthesis and evaluation of novel heterocyclic MMP inhibitors” (Bioorg Med Chem Lett, 2007).

How the values were obtained:
[1] = molecular target: T1, Interstitial collagenase (Homo sapiens, UniProt P03956); assay: Inhibition of MMP1
T1 sequence (P03956 whole entry): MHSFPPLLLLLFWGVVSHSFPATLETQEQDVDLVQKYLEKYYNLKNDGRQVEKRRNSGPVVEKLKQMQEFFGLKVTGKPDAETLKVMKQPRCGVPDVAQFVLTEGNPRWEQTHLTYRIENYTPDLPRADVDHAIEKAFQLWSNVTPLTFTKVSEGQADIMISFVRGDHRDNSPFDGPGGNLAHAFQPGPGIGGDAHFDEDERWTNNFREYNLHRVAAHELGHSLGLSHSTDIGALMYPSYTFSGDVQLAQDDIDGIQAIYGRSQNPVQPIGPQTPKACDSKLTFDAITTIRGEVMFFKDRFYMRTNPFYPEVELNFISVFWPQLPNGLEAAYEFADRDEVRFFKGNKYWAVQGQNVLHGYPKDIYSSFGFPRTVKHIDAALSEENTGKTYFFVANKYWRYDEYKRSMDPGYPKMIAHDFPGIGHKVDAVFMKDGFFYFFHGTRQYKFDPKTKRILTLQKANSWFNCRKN
Summary of the method: (§1)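 Catalytic domains used at final levels of 85 nM (MMP-1), 24 nM (MMP-2), 18 nM (MMP-9) and 84 nM (MMP-12). Each enzyme was premixed with compound (serial 1:2 dilutions, 150 to 1.2) for 30 min at 37 °C. Substrate was added in 50 mM Hepes with 5 mM CaCl2 and 0.05% w/w Brij-35, pH 7.5, then incubated 30 min. Fluorescence read at ex 328/em 393 nm over 45 min, every 50 s.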

[2] = molecular target: 72 kDa type IV collagenase (Homo sapiens, UniProt P08253); assay: Inhibition of MMP2; summary of the method: as §1
[3] = molecular target: Matrix metalloproteinase-9 (Homo sapiens, UniProt P14780); assay: Inhibition of MMP9; summary of the method: as §1
[4] = molecular target: Macrophage metalloelastase (Homo sapiens, UniProt P39900); assay: Inhibition of MMP12; summary of the method: as §1
Sequence of Macrophage metalloelastase (P39900 whole entry): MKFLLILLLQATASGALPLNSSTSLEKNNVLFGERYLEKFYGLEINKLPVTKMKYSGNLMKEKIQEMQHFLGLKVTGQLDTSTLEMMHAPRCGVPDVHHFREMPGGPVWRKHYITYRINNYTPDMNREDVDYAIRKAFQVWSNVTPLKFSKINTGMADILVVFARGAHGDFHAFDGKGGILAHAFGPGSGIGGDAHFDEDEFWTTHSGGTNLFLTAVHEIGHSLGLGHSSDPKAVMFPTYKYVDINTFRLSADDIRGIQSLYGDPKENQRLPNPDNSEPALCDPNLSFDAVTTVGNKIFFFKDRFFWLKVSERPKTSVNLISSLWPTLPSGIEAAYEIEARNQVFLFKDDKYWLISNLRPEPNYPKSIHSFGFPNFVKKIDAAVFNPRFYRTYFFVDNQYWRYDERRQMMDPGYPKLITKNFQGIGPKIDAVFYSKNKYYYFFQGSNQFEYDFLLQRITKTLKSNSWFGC

Sequence of Matrix metalloproteinase-9 (P14780 whole entry): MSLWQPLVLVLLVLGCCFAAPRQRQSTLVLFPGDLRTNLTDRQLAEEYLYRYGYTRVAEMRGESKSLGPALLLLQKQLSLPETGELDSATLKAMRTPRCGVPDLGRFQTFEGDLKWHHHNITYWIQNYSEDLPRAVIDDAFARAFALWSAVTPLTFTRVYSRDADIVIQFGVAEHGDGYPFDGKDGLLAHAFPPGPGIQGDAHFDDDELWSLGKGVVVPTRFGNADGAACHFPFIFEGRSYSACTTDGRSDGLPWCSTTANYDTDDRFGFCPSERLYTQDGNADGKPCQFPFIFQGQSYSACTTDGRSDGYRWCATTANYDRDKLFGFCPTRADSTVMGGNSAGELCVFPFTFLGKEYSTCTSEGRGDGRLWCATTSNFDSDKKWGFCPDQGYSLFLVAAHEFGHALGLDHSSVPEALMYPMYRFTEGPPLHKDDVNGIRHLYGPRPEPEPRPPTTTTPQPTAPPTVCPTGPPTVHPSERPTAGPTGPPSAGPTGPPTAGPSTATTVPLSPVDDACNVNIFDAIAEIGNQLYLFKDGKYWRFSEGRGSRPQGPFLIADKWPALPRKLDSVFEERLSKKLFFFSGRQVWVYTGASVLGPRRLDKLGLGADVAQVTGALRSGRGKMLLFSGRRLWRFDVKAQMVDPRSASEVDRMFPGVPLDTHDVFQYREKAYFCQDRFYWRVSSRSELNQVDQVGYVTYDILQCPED
Sequence of 72 kDa type IV collagenase (P08253 whole entry): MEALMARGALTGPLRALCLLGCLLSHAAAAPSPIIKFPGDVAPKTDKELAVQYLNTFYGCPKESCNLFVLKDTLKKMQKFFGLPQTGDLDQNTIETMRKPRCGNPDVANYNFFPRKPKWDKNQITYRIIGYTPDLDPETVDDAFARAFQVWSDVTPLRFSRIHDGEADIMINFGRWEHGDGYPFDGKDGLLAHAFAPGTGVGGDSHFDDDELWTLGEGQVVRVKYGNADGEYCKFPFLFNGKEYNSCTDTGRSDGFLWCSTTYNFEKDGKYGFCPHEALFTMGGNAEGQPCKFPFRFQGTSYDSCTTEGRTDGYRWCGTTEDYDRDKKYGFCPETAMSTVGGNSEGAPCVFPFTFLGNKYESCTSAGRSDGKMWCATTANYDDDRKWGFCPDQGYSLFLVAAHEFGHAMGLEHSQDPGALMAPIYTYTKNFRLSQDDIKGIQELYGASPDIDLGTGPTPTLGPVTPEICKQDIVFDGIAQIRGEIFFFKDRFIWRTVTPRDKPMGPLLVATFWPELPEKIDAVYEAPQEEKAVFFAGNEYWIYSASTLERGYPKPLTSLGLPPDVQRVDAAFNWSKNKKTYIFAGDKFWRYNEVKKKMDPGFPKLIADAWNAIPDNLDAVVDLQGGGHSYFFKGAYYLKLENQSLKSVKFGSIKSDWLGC

Structure (SMILES)	IC50 [1] [µM]	IC50 [2] [µM]	IC50 [3] [µM]	IC50 [4] [µM]
CCCCCCn1cc(C2=NCCO2)nn1	> 150	> 150	> 150	> 150
c1ccc(Cn2cc(C3=NCCO3)nn2)cc1	> 150	> 150	> 150	> 150
c1ccc(CCCn2cc(C3=NCCO3)nn2)cc1	> 150	> 150	> 150	> 150
O=C(OCc1ccc(F)cc1)c1cccc(S)n1	120	108	120	112
O=C(OCc1c(F)cccc1F)c1cccc(=S)[nH]1	92	66	101	127
O=C(OCc1cc(F)c(F)cc1F)c1cccc(=S)[nH]1	124	90	105	106
O=C(OCc1cccc(Oc2ccccc2)c1)c1cccc(S)n1	78	46	75	71
O=C(OCc1ccc(Oc2ccccc2)cc1)c1cccc(S)n1	114	93	110	109
O=C(Oc1cccc2ccccc12)c1cccc(=S)[nH]1	> 150	98	> 150	> 150
O=C(Oc1ccc2ccccc2c1)c1cccc(S)n1	99	100	119	101
O=C(OCc1ccc(-c2ccccc2)cc1)c1cccc(=S)[nH]1	119	110	150	135
O=C(OCc1cccc(-c2ccccc2)c1)c1cccc(=S)[nH]1	75	42	50	52
c1ccc(CCn2nnc(Cc3cccnc3)n2)cc1	> 150	> 150	> 150	> 150
O=C(Oc1ccc2ccccc2c1)c1cccc(=O)[nH]1	75	125	103	97
O=C(OCc1cccc(-c2ccccc2)c1)c1cccc(=O)[nH]1	42	33	> 150	99
Cc1ccc(COC(=O)c2cccc(=S)[nH]2)cc1	> 150	98	119	81
O=C(OCc1cccc(C(F)(F)F)c1)c1cccc(=S)[nH]1	134	110	126	134

Structure (SMILES)	IC50 [1] [µM]	IC50 [2] [µM]	IC50 [3] [µM]	IC50 [4] [µM]
COc1cccc(COC(=O)c2cccc(S)n2)c1	86	90	93	78
O=C(OCc1ccc(Br)cc1)c1cccc(=O)[nH]1	81	107	114	105
O=C(OCCCCOc1ccccc1)c1cccc(S)n1	138	63	83	78
O=C(OC/C=C/c1ccccc1)c1cccc(=O)[nH]1	86	90	73	70
O=C(OCc1ccc(C(F)(F)F)cc1)c1cccc(=S)[nH]1	> 150	125	141	94
O=C(Oc1ccsc1)c1cccc(=O)[nH]1	39	65	67	62
O=C(Oc1cccc2ccccc12)c1cccc(=O)[nH]1	115	109	109	111
COc1ccc(COC(=O)c2cccc(S)n2)cc1	108	91	95	96
O=C(OCc1ccccc1Br)c1cccc(S)n1	> 150	108	> 150	> 150
c1cncc(Cc2nnn[nH]2)c1	> 150	48	> 150	> 150
c1ccc(Cn2nnc(Cc3cccnc3)n2)cc1	> 150	> 150	> 150	> 150
CCCCCCCn1cc(C2=NCCO2)nn1	> 150	> 150	> 150	> 150
c1ccc(CCn2cc(C3=NCCO3)nn2)cc1	> 150	> 150	> 150	> 150
O=C(OCc1ccccc1)c1cccc(S)n1	101	85	88	82
C(=C\c1ccccc1)/Cn1nnc(Cc2cccnc2)n1	> 150	> 150	> 150	> 150
O=C(OC1CCCCC1)c1cccc(S)n1	102	73	91	87

Further lines, results first:

IC50 [1] [µM]	IC50 [2] [µM]	IC50 [3] [µM]	IC50 [4] [µM]	Structure (SMILES)
> 150	149	> 150	61	C(=C\c1ccccc1)/Cn1cc(C2=NCCO2)nn1
115	85	109	105	CCCCCCOC(=O)c1cccc(S)n1
126	96	112	115	O=C(OCc1ccc(Cl)cc1)c1cccc(S)n1
50	103	66	68	CCCCCOC(=O)c1cccc(=O)[nH]1
135	> 150	137	> 150	O=C(OC1CCC1)c1cccc(S)n1
120	119	107	117	O=C(OCCc1ccccc1)c1cccc(=S)[nH]1
95	100	112	85	O=C(OCCCc1ccccc1)c1cccc(=S)[nH]1
128	107	114	105	O=C(OCc1ccc2c(c1)OCO2)c1cccc(=O)[nH]1
68	> 150	> 150	118	O=C(OCc1cccc(Oc2ccccc2)c1)c1cccc(=O)[nH]1
56	73	70	65	O=C(Oc1cccs1)c1cccc(=O)[nH]1
> 150	7	7	70	Cc1cccc(COC(=O)c2cccc(S)n2)c1
119	124	107	151	O=C(OCc1cccc(F)c1)c1cccc(S)n1
46	111	90	76	O=C(Oc1ccco1)c1cccc(=O)[nH]1
108	77	90	93	O=C(Oc1ccsc1)c1cccc(S)n1
> 150	> 150	> 150	> 150	c1ccc(CCCn2nnc(Cc3cccnc3)n2)cc1
114	79	140	17	O=C(OCc1cc(F)ccc1F)c1cccc(S)n1
121	> 150	132	146	CC(C)OC(=O)c1cccc(S)n1
31	67	67	67	CC(C)OC(=O)c1cccc(=O)[nH]1
